An excerpt weighted towards active compounds, which were near 3.8% of everything screened.
HSP90 refold inh – HSP90 refolding inhibition in rabbit reticulocyte lysate; luciferase refolding luminescence, 3 h; inhibition, % at 5.6 µM; actives 0.91% (n = 290,000);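 active means inhibition above the screen-wide mean plus 3 SD, computed separately per campaign, cut at about 16% in these data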;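 further: 0% = DMSO wells and 100% = 60 µM geldanamycin wells; inhibitors lower the luminescence because luciferase stays unfolded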
HSF1 inh – HSF1 inhibition; NIH3T3-HGL HSE-luciferase, MG132-induced, luminescence 8 h; stronger effect = lower value; activity change, negative = inhibition, % at 7.5 µM (by protocol); actives 0.77% (n = 300,000); AID 2098;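 active means more than half of replicate wells show activity change below -50%, luminescence cut by over half; inconclusive means some wells, but at most half, below -50%; inactive means no replicate well below -50%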;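 further: luciferase reports HSF-1 transcriptional activity via heat shock element; 0% = median of DMSO wells and -100% = zero luminescence signal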
Hep lipid drop – hepatic lipid droplet formation modulation. AML12 mouse hepatocytes, oleate lipid droplets, BODIPY imaging. inhibition, % at 6.5 µM. actives 0.4% (n = 240,000). AID 1656;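 active means lipid droplet intensity inhibited by at least 50%, with more than 500 cells counted; inconclusive means wells with under 300 cells, treated as cytotoxic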
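Assay system: AML12 mouse liver cells | Compound: 6.5 µM single-point dosing | Schedule: Overnight exposure | Technique: Fluorescence imaging, 20x objective, two fields per well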
HCV NS3 hel inh – inhibitors of Hepatitis C virus NS3 helicase. NS3 helicase DNA unwinding, Cy5 molecular beacon fluorescence. inhibition, % at 10.9 µM. actives 0.56% (n = 290,000). AID 1800;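 active means inhibition above the mean of all tested compounds plus 3 SD, set per campaign, cut at about 35% in these data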;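 further: 0% = DMSO wells and 100% = thioflavine S control wells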
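test system = hepatitis C virus NS3 helicase domain fragment enzyme | reagent = annealed dual-labelled DNA beacon duplex, ATP-started | times = 1 h at 25 °C | detection = Cy5 fluorescence, 0 and 60 min reads | read-out basis = percent inhibition from t60/t0 fluorescence ratio | control set = DMSO and thioflavine S | replication = one well per compound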
HSF-1 act – increases HSF-1 driven luciferase reporter signal. activation, % at 9 µM. AID 504408. NIH3T3-HGL HSF-1 luciferase reporter, MG132, 8 h; 100% = twice DMSO control signal. actives 1.7% (n = 300,000);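 active means mean replicate activation of at least 50% with a set share of replicates each reaching 50%; inconclusive means only one of those two conditions met; inactive means mean below 50% and too few replicates reaching it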;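 further: 0% = median of the neutral control wells and 100% = twice that signal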
NS3 helicase cf – HCV NS3 helicase inhibition, confirmation assay | shares compounds with HCV NS3 hel inh | NS3 helicase DNA unwinding, Cy5 molecular beacon fluorescence | inhibition, % at 10.9 µM | actives 31% (n = 1,600) | AID 1943;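 active means inhibition above the mean of all tested compounds plus 3 SD, cutoff set per campaign, cut at about 36% in these data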
DNA FID counter – intercalator displacement, NS3 helicase counter-screen | actives 4% (n = 1,600) | inhibition, % at 7.9 µM | DNA fluorescent intercalator displacement, fluorescence | AID 1945 | shares compounds with HCV NS3 hel inh; in the data active means inhibition above about 37%;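 further: 0% = vehicle and 100% = reference compound; higher means more displacement of ethidium bromide from the DNA hairpin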
FID counter DR – DNA intercalator displacement in dose response. shares compounds with HCV NS3 hel inh. IC50, µM. fluorescent intercalator displacement from DNA, fluorescence. AID 2172. 120 tested, under 10 active; call rule not given here
Numbers without * were called inactive; ? = inconclusive; · = not tested or not shown.

SMILES | HSP90 refold inh | HSF1 inh | Hep lipid drop | HCV NS3 hel inh | HSF-1 act | NS3 helicase cf | DNA FID counter | others
Cc1ccc(S(=O)(=O)N2CCCC2C(=O)NCc2ccncc2)cc1 (centres undefined) | 0 | -4 | -7 | 3 | 6 | · | ·
NS(=O)(=O)c1cnccc1Oc1cccc(Cl)c1 | · | -5 | · | · | -4 | · | ·
O=C(c1ccc2nc(-c3ccco3)c(-c3ccco3)nc2c1)N1CCN(c2ccccc2)CC1 | 3 | · | 16 | 41* | · | 65* | -15 | FID counter DR=>79
CC(=O)Nc1ccc(/C=C/C(=O)c2ccc3c(c2)OCCO3)cc1 | 6 | 2 | -13 | 0 | 36 | · | ·
Cc1cc(C(=O)N2CCN(c3ccc([N+](=O)[O-])cc3)CC2)n[nH]1 | 2 | -4 | 7 | 10 | 14 | · | ·
Cc1cc2nc(=O)c(/C=C3\C=Nc4ccccc43)c(N)n2o1 | 0 | 0 | 31 | 43* | 5 | -4 | 16
FC(F)(F)c1nnc(-c2ccccc2)nc1Sc1ccc(Cl)cc1 | 4 | 35 | 16 | 5 | 41 | · | ·
COc1ccc(C2CC(O)(c3ccccc3)Oc3cc(OC)c(OC)c(OC)c32)cc1 (centres undefined) | · | -4 | 6 | · | 4 | · | ·
COC(=O)[C@]1(C)N[C@H](c2ccc(-c3ccc(Cl)c(Cl)c3)c(OC)c2)[C@@H]2C(=O)N(C)C(=O)[C@@H]21 | · | 1 | · | · | 3 | · | ·
Cc1ccc(C2=NC(=O)/C(=C/c3cc(O)c(O)c(Br)c3)S2)cc1 | -7 | · | 16 | 53* | · | -17 | 6
O=C(CN1CCC(O)(c2cccc(F)c2)CC1)NCCc1c[nH]c2ccccc12 | 0 | 1 | -17 | -34 | 3 | · | ·
O=S(=O)(O)c1cccc2c(N=Nc3ccc(O)c4ncccc34)cccc12 | 4 | -2 | -50 | 84* | -3 | 77* | 9
O=C(NC1=NCCS1)c1ccc(OCC2CCCO2)cc1 (centres undefined) | 9 | -1 | · | -8 | 37 | · | ·
CC(C)C(C(=O)N1CCN(C(=O)OC(C)(C)C)CC1)n1cc(-c2cn([C@@H](C)C(=O)N3CCN(C(=O)OC(C)(C)C)CC3)nn2)nn1 (some centres undefined) | · | -13 | -17 | · | -12 | · | ·
Cc1cc(NC(=O)c2ccc([N+](=O)[O-])cc2Cl)ccc1NC(=O)c1ccco1 | -4 | · | 13 | 36* | · | -8 | 14
CCOC(=O)COc1ccc(/C=C2/C(=O)NN(c3ccc(F)cc3)C2=O)cc1OC | 1 | -1 | 1 | 36* | -13 | -4 | 11
CCOc1cc(N2CCOCC2)c(OCC)cc1NC(=O)COc1ncnc2ccccc12 | 3 | 0 | 2 | 4 | 11 | · | ·
CCOC(=O)C1CCN(C(=O)Cn2nc(C)n3cccc3c2=O)CC1 | 3 | -6 | -1 | 6 | 0 | · | ·
CC[C@H]1OC(=O)[C@H](C)[C@@H](O[C@H]2C[C@@](C)(OC)[C@@H](O)[C@H](C)O2)[C@H](C)[C@@H](O[C@@H]2O[C@H](C)C[C@H](N(C)C)[C@H]2O)[C@](C)(O)C[C@@H](C)C(=O)[C@H](C)[C@@H](O)[C@]1(C)O | -3 | 0 | -3 | 47* | -3 | 75* | -25
Nc1nc(-c2ccccc2)c(-c2ccccc2)o1 | -1 | -3 | 3 | 6 | -9 | · | ·
CC1(C)Nc2ccccc2C(=O)N1c1ccccc1 | -3 | 2 | 0 | -6 | 18 | · | ·
Cc1ccc(C2C(C#N)=C(N)SC(N)=C2C#N)c(C)c1 | 8 | 39 | · | 36* | ? | -15 | 6
Cc1c2ccccc2nc2c(F)c(NC(C)C)c(F)c(F)c12 | -5 | 8 | -5 | 44* | 23 | -3 | 4
CCC(=O)Nc1ccc(C(=O)CSc2nnc(-c3ccccc3F)n2C2CC2)cc1 | 1 | 12 | 15 | 52* | 38 | -6 | -21
CC(C)(C)NS(=O)(=O)c1ccc(CCC(=O)NCc2ccccn2)cc1 | 6 | -2 | -3 | 4 | 1 | · | ·
SMILES | HSP90 refold inh | HSF1 inh | Hep lipid drop | HCV NS3 hel inh | HSF-1 act | NS3 helicase cf | DNA FID counter | others
Nc1[nH]ncc1S(=O)(=O)c1ccccc1 | 2 | -5 | 3 | 2 | -3 | · | ·
CCc1nc2c(sc3nc4c(cc32)COC(C)(C)C4)c(=O)n1Cc1ccco1 | 6 | 30 | -25 | 40* | ? | -16 | -14
CC(C)C(=O)Nc1nnc(S(=O)(=O)N(C)c2ccc(Cl)cc2)s1 | 1 | -1 | 0 | -12 | -4 | · | ·
COc1ccc(OC)c(/C=C2\SC(=S)N(C(C(=O)O)c3ccccc3)C2=O)c1 (centres undefined) | -1 | -6 | -19 | 47* | -1 | 84* | 16
CCOc1c2ccc(C(=O)NCc3ccco3)cc2nn1CC | -5 | 7 | · | 4 | -4 | · | ·
O=C(NN=C1CCN(Cc2ccccc2)CC1)c1cc2ccccc2cc1O | -6 | -3 | · | 39* | -6 | 29 | -12
Cc1ccc(C(CCN(Cc2ccccc2)C(=O)c2ccco2)c2ccco2)cc1 (centres undefined) | -3 | 12 | 10 | 54* | 36 | 55* | -30 | FID counter DR=>79
Cc1cccc(C(=O)OCc2cc(=O)oc3c(C)c(C)ccc23)c1O | -1 | 2 | -1 | 37* | 31 | -11 | 14
COC/C=C/C1=CC2=CC(=O)C(C)(OC(=O)c3cnc4ccccc4n3)C(=O)C2=CN1C1CCCCC1 (centres undefined) | -3 | 3 | -6 | 38* | -15 | 10 | -13
O=C(N/N=C/c1c(O)ccc2ccccc12)c1cccnc1 | -6 | -3 | -4 | 87* | 11 | 29 | -18
O=C(NC1CC1)c1nc(Cn2cc([N+](=O)[O-])cn2)no1 | 1 | -2 | -1 | 4 | -14 | · | ·
COc1cc(CNCCO)cc(Cl)c1OCc1ccc(Cl)cc1Cl | 4 | 3 | 16 | -60 | 0 | · | ·
Cc1c2c(=O)n(-c3nc4ccccc4s3)nc-2cc(O)n1Cc1ccccc1 | 3 | · | 14 | 48* | · | 47* | 12
CC1(C)Cc2cccc(OCC(=O)OCC(=O)NCc3ccccc3)c2O1 | -3 | 7 | 13 | -7 | 39 | · | ·
O=C(O)c1ccccc1C(=O)c1ccc(-c2ccccc2)cc1 | -6 | 5 | 3 | 42* | 19 | -20 | -12
CC(=O)c1ccc(N(CC(=O)NC2CCCC2)C(=O)CNC(=O)c2cccs2)cc1 | 4 | -4 | -14 | 37* | -1 | -8 | -11
O=C(NCc1ccc(F)cc1)C1CCCN(S(=O)(=O)c2ccc(-n3cnnn3)cc2)C1 (centres undefined) | -3 | 10 | -1 | 0 | 17 | · | ·

Assay outcomes from PubChem BioAssay.
